Measured values published in ChEMBL document CHEMBL1148530, “Discovery of new antitubercular oxazolyl thiosemicarbazones” (J Med Chem, 2006).
Converted amounts (≈) assume the structure as drawn. The source made the active and inactive calls. The rule behind the calls is not given here.

The compounds below were run on Vero (assay: Selectivity index, IC50 for Vero cell line/ MIC for multidrug resistant Mycobacterium tuberculosis).
Assay type: functional
How it was run: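 Vero cells were exposed to compound at 62.5 µg/mL for 72 h. Viability was read by MTT conversion to formazan. Selectivity index is the Vero IC50 divided by the agar-dilution MIC against the listed strain.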

| Structure (SMILES) | Selectivity index |
| --- | --- |
| S=C(NN=C(c1ccccc1)c1ccccc1)Nc1ncc(C2CCC2)o1 | >1250 |

What follows are compounds tested on Mycobacterium tuberculosis (assay: Antimycobacterial activity against multidrug resistant Mycobacterium tuberculosis at 25 ug/ml).
Assay type: functional, organism-based
How it was run: (§1)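 MIC determined by agar dilution, following the NCCLS-recommended approach, in duplicate. Strains were M. tuberculosis H37Rv and a multidrug-resistant M. tuberculosis. Concentrations were tested up to 25 µg/mL.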

| Structure (SMILES) | Activity |
| --- | --- |
| N/N=C(\S)Nc1ncc(C2CCC2)o1 | inactive |

What follows are compounds tested on Mycobacterium tuberculosis (assay: Antimycobacterial activity against multidrug resistant Mycobacterium tuberculosis).
Assay type: functional
How it was run: as §1

| Structure (SMILES) | MIC [µg/mL] |
| --- | --- |
| C/C(=N\N=C(/S)Nc1ncc(C2CCC2)o1)c1ccccc1 | 3.12 (≈ 9.92 µM) |
| Oc1[nH]c2ccc(F)cc2c1/N=N/C(S)=N/c1ncc(C2CCC2)o1 | 12.5 (≈ 34.8 µM) |
| C/C(=N\N=C(/S)Nc1ncc(C2CCC2)o1)c1ccc(C)cc1 | 0.78 (≈ 2.37 µM) |
| Oc1[nH]c2ccccc2c1/N=N/C(S)=N/c1ncc(C2CCC2)o1 | 25 (≈ 73.2 µM) |
| C/C(=N\N=C(/S)Nc1ncc(C2CCC2)o1)c1ccccc1O | 3.12 (≈ 9.44 µM) |
| C/C(=N\N=C(/S)Nc1ncc(C2CCC2)o1)c1ccc(O)cc1 | 3.12 (≈ 9.44 µM) |
| S=C(NN=C(c1ccccc1)c1ccccc1)Nc1ncc(C2CCC2)o1 | 0.1 (≈ 0.266 µM) |
| S=C(NN=C(Cc1ccccc1)Cc1ccccc1)Nc1ncc(C2CCC2)o1 | 6.25 (≈ 15.4 µM) |
| O=[N+]([O-])c1ccccc1/C=N/N=C(\S)Nc1ncc(C2CCC2)o1 | 0.78 (≈ 2.26 µM) |
| CO[C@H]1/C=C/O[C@@]2(C)Oc3c(C)c(O)c4c(O)c(c(/C=N/N5CCN(C)CC5)c(O)c4c3C2=O)NC(=O)/C(C)=C\C=C\[C@H](C)[C@H](O)[C@@H](C)[C@@H](O)[C@@H](C)[C@H](OC(C)=O)[C@@H]1C [RIFAMPIN] | 3.12 (≈ 3.79 µM) |
| Oc1ccccc1/C=N/N=C(\S)Nc1ncc(C2CCC2)o1 | 6.25 (≈ 19.8 µM) |
| O=[N+]([O-])c1cccc(/C=N/N=C(\S)Nc2ncc(C3CCC3)o2)c1 | 0.78 (≈ 2.26 µM) |
| COc1cc(/C=N/N=C(\S)Nc2ncc(C3CCC3)o2)ccc1O | 12.5 (≈ 36.1 µM) |
| S=C(N/N=C(\c1ccccc1)c1ccc(Br)cc1)Nc1ncc(C2CCC2)o1 | 0.05 (≈ 0.11 µM) |
| C/C(=N\N=C(/S)Nc1ncc(C2CCC2)o1)c1ccc([N+](=O)[O-])cc1 | 0.2 (≈ 0.556 µM) |
| C/C(=N\N=C(/S)Nc1ncc(C2CCC2)o1)c1ccc(N)cc1 | 0.78 (≈ 2.37 µM) |
| S=C(N/N=C/c1ccc(Cl)cc1)Nc1ncc(C2CCC2)o1 | 1.56 (≈ 4.66 µM) |
| NNC(=O)c1ccncc1 [ISONIAZID] | 1.56 (≈ 11.4 µM) |
| CN(C)c1ccc(/C=N/N=C(\S)Nc2ncc(C3CCC3)o2)cc1 | 3.12 (≈ 9.08 µM) |
| Cc1ccc(/C=N/N=C(\S)Nc2ncc(C3CCC3)o2)cc1 | 3.12 (≈ 9.92 µM) |
| COc1ccc(/C=N/N=C(\S)Nc2ncc(C3CCC3)o2)cc1 | 6.25 (≈ 18.9 µM) |
| O=[N+]([O-])c1ccc(/C=N/N=C(\S)Nc2ncc(C3CCC3)o2)cc1 | 0.39 (≈ 1.13 µM) |
| CC[C@@H](CO)NCCN[C@@H](CC)CO [ETHAMBUTOL] | 25 (≈ 122 µM) |
| COc1c(N2CCNC(C)C2)c(F)cc2c(=O)c(C(=O)O)cn(C3CC3)c12 (stereo unspecified) [GATIFLOXACIN] | 6.25 (≈ 16.6 µM) |
